Measured values published in ChEMBL document CHEMBL3124835 (J Nat Prod, 2014).
Activity calls are given as the source filed them. The rule behind the calls is not given here.

What was measured:
[1] = test system: Human immunodeficiency virus 1; assay: Reactivation of latent HIV1 NL4-3-Luc expression in human naive CD4+ T cells treated 7 days post-infection measured after 48 hrs by luminescence plate reader analysis relative to SAHA-treated control; assay type: functional; parameters: concentration or dose not given beside the values
In short: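 Primary naive CD4+ T cells from healthy HIV-negative donor PBMCs, purified by negative selection. Activated 3 days with anti-CD3/CD28 beads (1 bead:2 cells), anti-IL-4, anti-IL-12p70 and 10 ng/mL TGF-β, then kept 2 days in 30 U/mL IL-2 and infected with NL4-3-Luc. Seven days after infection, 10 000 cells/well exposed to compound for 48 h; BriteGlo luminescence read-out.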

[2] = test system: Human immunodeficiency virus 1; assay: Reactivation of latent HIV1 NL4-3-Luc expression in human naive CD4+ T cells treated 7 days post-infection measured after 48 hrs by luminescence plate reader analysis; assay type: functional, organism-based, T-cell
[3] = test system: Human immunodeficiency virus 1; assay: Reactivation of latent HIV1 NL4-3-Luc expression in human naive CD4+ T cells assessed as HIV-1 RNA expression treated 7 days post-infection by RT-qPCR analysis; assay type: functional, organism-based; conditions: T-cell
[4] = molecular target: Protein kinase C (PKC) (Homo sapiens) (UniProt O94806+P41743+P17252+P05129+Q05655+P05771+Q05513+Q02156+P24723+Q15139+Q04759); assay: Activation of PKC in human Jurkat cells assessed as NF-kappaB reporter gene activation after 24 hrs by FACS analysis; assay type: cell-based
[5] = Human immunodeficiency virus 1, NL4-3, T-cell, read-out: EC50

| SMILES | Activity ([1]; T-cell) | EC50 ([2]; t-cell) | Activity [1] [%] | EC50 [2, 5] [µM] | Activity [3] | Activity [4] |
| --- | --- | --- | --- | --- | --- | --- |
| C[C@@H]1CC(O)/C=C/C(O)C(O)CC(=O)Cc2c(Cl)c(O)cc(O)c2C(=O)O1 (stereo not given in full) | inactive | Not Active |  |  |  |  |
| C[C@@H]1CC(O)C2C=CC(CC(=O)Cc3c(Cl)c(O)cc(O)c3C(=O)O1)O2 (stereo not given in full) | inactive | Not Active |  |  |  |  |
| C[C@@H]1C[C@@H](O)[C@@H](O)/C=C\C=C\C(=O)Cc2c(Cl)c(O)cc(O)c2C(=O)O1 |  |  | 25 | 24.9 |  |  |
| CCC(=O)CCCCC[C@@H]1NC(=O)[C@H]2CCCCN2C(=O)[C@H]([C@@H](C)CC)NC(=O)[C@H](Cc2cn(OC)c3ccccc23)NC1=O [APICIDIN] |  |  | 100 | 0.3 |  |  |
| C[C@H]1C[C@H]2O[C@@H]2C[C@H](O)/C=C/C(=O)Cc2c(Cl)c(O)cc(O)c2C(=O)O1 [POCHONIN B] |  |  | 98 | 39.6 |  |  |
| C[C@H]1C[C@H](O)C(Cl)/C=C\C=C\C(=O)Cc2c(Cl)c(O)cc(O)c2C(=O)O1 (stereo not given in full) [POCHONIN C] |  |  | 92 | 6.3 |  |  |
| C[C@@H]1C[C@@H](O)/C=C\[C@H](O)CCC(=O)Cc2c(Cl)c(O)cc(O)c2C(=O)O1 [POCHONIN N] | inactive | Not Active |  |  |  |  |
| O=C(NCCSSCCNC(=O)/C(Cc1ccc(O)c(Br)c1)=N/O)/C(Cc1ccc(O)c(Br)c1)=N/O [PSAMMAPLIN A] |  |  | 100 | 0.2 |  |  |
| C[C@@H]1C[C@H]2O[C@@H]2/C=C\C=C\C(=O)Cc2c(Cl)c(O)cc(O)c2C(=O)O1 [RADICICOL] |  |  | 98 | 9.1 | Active | inactive |
